Measurements as given in PubChem BioAssay AID504351 (Broad Institute, 2011).
Inconclusive results are not listed. The source made the active and inactive calls.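 Rule for the calls: active = every replicate test active, meaning falling signal with half-maximal potency at most ten times the top valid dose; inconclusive = replicate test calls disagree with each other; inactive = every replicate test inactive, including signal rising instead.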

Experiments:
[1] = S. pyogenes streptokinase expression inhibitors, potency, dose response, OD405 absorbance, dry powder, set 3 (AID 504351); details: S. pyogenes UMAA2166, streptokinase activity in supernatant, OD405, 6 h; at 50 µM (top of the series)
Method in brief: (§1)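 Timing: 6 h compound exposure of cultures at 37 °C. Assay system: group A Streptococcus cultures. Dosing: multi-point serial dilution series of compounds.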

[2] = biological target: S. pyogenes UMAA2166, streptokinase activity in supernatant, OD405, 6 h; experiment: as above
Method in brief: as §1

| Structure (SMILES) | activity change, negative = inhibition [1] | AC50 [2] [µM] |
| --- | --- | --- |
| CS(=O)(=O)c1ccc(NC(=O)c2ccccc2Cl)cc1 | inactive |  |
| Cc1ccc(C(=O)n2c3ccccc3c3ccccc32)cn1 | inactive |  |
| CCCOc1ccc(-c2nc(N(C)C)c3ccccc3n2)cc1 | inactive |  |
| O=C(c1cscn1)n1c2ccccc2c2ccccc21 | inactive |  |
| COc1nc(-c2cccc(F)c2)nc2ccccc12 | inactive |  |
| COc1ccc(Sc2ccc(NCc3ccccc3Cl)cc2C#N)cc1 | inactive |  |
| CCCOc1ccc(-c2nc(OC)c3ccccc3n2)cc1 | inactive |  |
| Cc1ccc(NC(=O)n2c3ccccc3c3ccccc32)cc1 | inactive |  |
| Cc1ccc(C(=O)n2ncc3ccccc32)cc1 | inactive |  |
| COc1ccc(S(=O)(=O)c2ccc(NC(=O)c3ccccc3Cl)cc2C#N)cc1 | inactive |  |
| COc1ccc(Sc2ccc(NC(=O)c3ccccc3C#N)cc2C#N)cc1 | inactive |  |
| CCCOc1ccc(-c2nc(NC)c3ccccc3n2)cc1 |  | 31.6 |
| O=C(Nc1ccc(Sc2ccccc2)cc1)c1ccccc1Cl |  | 44.4 |
| COc1cccc(-c2nc3ccccc3c(=O)[nH]2)c1 | inactive |  |
| CCCOc1ccc(-c2nc(Oc3ccc(F)cc3)c3ccccc3n2)cc1 | inactive |  |
| CC(C)Oc1ccc(-c2nc3ccccc3c(=O)[nH]2)cc1 | inactive |  |
| O=c1[nH]c(-c2cccc(F)c2)nc2ccccc12 | inactive |  |
| COc1ccc(Sc2ccc(NC(=O)c3ccc(OC)cc3)cc2C#N)cc1 | inactive |  |
| COc1ccc(Sc2ccc(NC(=O)c3ccccc3OC)cc2C#N)cc1 | inactive |  |
| O=c1[nH]c(-c2ccc(Cl)cc2)nc2ccccc12 | inactive |  |

| Structure (SMILES) | activity change, negative = inhibition [1] | AC50 [2] [µM] |
| --- | --- | --- |
| Cc1ccc(C(=O)n2c3ccccc3c3ccncc32)cc1 |  | 40.9 |
| COc1cccc(-c2nc(OC)c3ccccc3n2)c1 | inactive |  |
| O=c1[nH]c(-c2cccc(Cl)c2)nc2ccccc12 | inactive |  |
| COc1ccc(Sc2ccc(N(C(=O)c3ccccc3Cl)C(=O)c3ccccc3Cl)cc2C#N)cc1 | inactive |  |
| COc1ccccc1C(=O)n1c2ccccc2c2ccccc21 | inactive |  |
| COc1ccc(Sc2ccc(NC(=O)c3ccccc3Cl)cc2C#N)cc1 | inactive |  |
| CCCOc1ccc(-c2nc(OC(C)C)c3ccccc3n2)cc1 |  | 37.5 |
| COc1nc(-c2cccc(Cl)c2)nc2ccccc12 | inactive |  |
| COc1nc(-c2ccc(Cl)cc2)nc2ccccc12 | inactive |  |
| COc1ccc(Sc2ccc(NC(=O)c3ccc(C)cc3)cc2C#N)cc1 | inactive |  |
| COc1ccc(Sc2ccc(N)cc2C#N)cc1 | inactive |  |
| O=C(c1ccc(N2CCOCC2)cc1)n1c2ccccc2c2ccccc21 | inactive |  |
| COc1ccc(Sc2ccc(NC(=O)c3ccccc3Cl)cc2)cc1 | inactive |  |
| CCCOc1ccc(-c2nc3ccccc3c(=O)[nH]2)cc1 | inactive |  |
| COc1ccc(C(=O)n2c3ccccc3c3ccccc32)cc1 | inactive |  |
| Cc1ccc(C(=O)n2c3ccccc3c3cccnc32)cc1 | inactive |  |
| CCCOc1ccc(-c2nc(Oc3ccc(C)cc3)c3ccccc3n2)cc1 | inactive |  |
| COc1ccc2c(c1)c1cc(OC)ccc1n2C(=O)c1ccc(C)cc1 | inactive |  |
| CCCOc1ccc(-c2nc(OCCCOC)c3ccccc3n2)cc1 | inactive |  |
